M1 PAM: positive allosteric modulators of human M1 muscarinic receptor. P11229. CHO-K1 hM1, Fluo-8 calcium fluorescence, ACh EC20; 0% = ACh EC20, 100% = maximal ACh. activation, % at 3 µM. 0.088% of 360,000 active. AID 588819; in the data active means activation above about 19%, passing the limit was not always enough
M1 ag: agonists of human M1 muscarinic receptor; 0.33% of 360,000 active; CHO-K1 hM1, Fluo-8 calcium fluorescence, agonist mode; 0% DMSO, 100% acetylcholine EC100; P11229; activation, % at 3 µM;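 active means activation above the run's mean compound activation plus 3 SD, cut at about 16% in these data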;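 further: peak over basal fluorescence ratio within a 140 s kinetic read after compound addition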
CHRM1 antagonist: blocks human M1 muscarinic receptor; P11229; CHO-K1 hM1, Fluo-8 calcium fluorescence, ACh EC80 antagonist; inhibition, % at 3 µM; 1.3% of 360,000 active; AID 588852;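 active means percent inhibition above its own plate's cutoff, namely the mean of that plate's compound wells plus 3 SD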;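 further: peak over basal fluorescence ratio during 140 s after agonist addition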
TAAR1 agonist: agonists of human TAAR1 | CHO RD-HGA16 TAAR1, Fluo-8 calcium fluorescence; vehicle wells 0%, saturating PEA agonist 100% | 0.99% of 360,000 active | activation, % at 3 µM | Q96RJ0;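 active means activation above the mean activation of all test compounds in the run plus 3 SD, cut at about 38% in these data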
Target sequence (Q96RJ0 whole entry, looked up): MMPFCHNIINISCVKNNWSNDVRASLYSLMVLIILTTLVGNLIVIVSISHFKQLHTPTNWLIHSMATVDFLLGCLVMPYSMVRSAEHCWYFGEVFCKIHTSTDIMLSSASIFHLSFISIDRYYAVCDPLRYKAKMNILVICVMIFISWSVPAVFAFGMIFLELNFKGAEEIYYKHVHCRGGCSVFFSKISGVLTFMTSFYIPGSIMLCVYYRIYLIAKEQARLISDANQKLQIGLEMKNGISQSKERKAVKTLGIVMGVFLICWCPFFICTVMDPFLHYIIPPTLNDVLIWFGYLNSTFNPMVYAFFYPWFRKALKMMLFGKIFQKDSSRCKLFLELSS
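System: CHO-derived RD-HGA16 cells with stable Gα16 and human TAAR1 / Times: 17-24 h plating, Fluo-8 75 min 37 °C, 30 min RT / Technique: calcium-sensitive Fluo-8 signal, excitation 470-495, emission 515-575 nm / Measure: % activation relative to PEA EC100 response / Benchmarks: DMSO and PEA EC100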
TAAR1 antagonist: human TAAR1 antagonism. CHO RD-HGA16 TAAR1, Fluo-8 calcium fluorescence, antagonist. Q96RJ0. 1.5% of 360,000 active. inhibition, % at 3 µM. AID 624466;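 active means inhibition above a per-plate cutoff, the mean inhibition of test compounds on that plate plus 3 SD, cut at about 49% in these data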
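Test system: CHO RD-HGA16 cells bearing hTAAR1 | Reagent: β-PEA, EC80 | Compound dosing: 3 µM, single point | Schedule: Dye loading 75 min at 37 °C, then 30 min room temperature | Signal: Calcium fluorescence with Fluo-8 | Evaluation: Percent inhibition of PEA-evoked calcium signal, max/basal emission ratio | Control set: DMSO-only wells and EC80 β-PEA-stimulated wells | Repeats: Singlicate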
Of the large screens only hits and unclear results are named; the others gave an inactive call. The list is not random: actives were taken first. Their share in the collection is about 3.4%.

Cc1cc(CNC(=O)COc2ccccc2)c2ccccc2n1	none
COc1ccc(C2/C=C\CN(C(=O)C3CCCC3)CC(=O)N2Cc2ccc(F)cc2)cc1 (stereo unspecified)	M1 PAM 32
O=C(Nc1ccc(Cl)c(Cl)c1)N(CCCN1CCOCC1)Cc1cccs1	TAAR1 agonist 46
Cc1ccccc1-n1c(SCC(=O)N2CCCC2)nnc1-c1ccccn1	M1 PAM 22
CC(C)(C)NC(=S)NNC(=O)[C@H]1C[C@@H]1c1ccccc1	none
COc1ccc(C(=O)C(=O)N2CCN(C(=O)c3cc(C(F)(F)F)cc(C(F)(F)F)c3)CC2)cc1OC	none (no result: M1 PAM, M1 ag, CHRM1 antagonist)
Cc1nn(-c2ccccc2)c(C)c1C(=O)OC(C)C(=O)NC1CCCCC1C (stereo unspecified)	CHRM1 antagonist 30
CC(C)(C)OC(=O)NCc1ccc(NC(=O)c2nc[nH]c2C(=O)NCCNC(=O)c2[nH]cnc2C(=O)Nc2ccc(CNC(=O)OC(C)(C)C)cc2)cc1	none (no result: TAAR1 agonist, TAAR1 antagonist)
COc1cc(/C=N/NC(=O)C(=O)/C=C2\NC3(CCCC3)Cc3ccccc32)ccc1O	M1 ag 22
O=C(c1cc(-c2ccco2)on1)N1CCc2ccccc2C1	M1 PAM 28.0
CNc1nc(NCc2ccc(C)cc2C)c2sccc2n1	none
CC(C)c1ccccc1NC(=S)NCC1(N(C)C)CCCCC1	none
O=C1CCCN1CCCNc1nc(NCc2ccccc2)nc2ccsc12	M1 ag 92, CHRM1 antagonist 101, TAAR1 agonist 129, TAAR1 antagonist 105
CCCCn1c(-c2ccc([N+](=O)[O-])cc2)n[nH]c1=S	CHRM1 antagonist 98
CC(C)C[C@@H]1COc2cccc(N3CCSCC3)c2S(=O)(=O)N1	none (no result: M1 PAM, M1 ag, CHRM1 antagonist)
CCCc1cc(=O)[nH]c(NCCc2ccccc2)n1	none
COCc1cc(C)nc(SCC[N+](C)(C)CC(=O)c2ccc(Br)cc2)c1C#N	CHRM1 antagonist 70.4
CCN1CCN(c2ccc(NC(=O)c3cccc(OCc4ccccc4)c3)cc2)CC1	CHRM1 antagonist 81
C[C@H](NC(=O)c1nc[nH]c1C(=O)N[C@@H](C)c1ccccc1)c1ccccc1	TAAR1 agonist 42, TAAR1 antagonist 54
Cc1ccc(S(=O)(=O)Nc2cc(=O)[nH]c(SCc3ccc(Cl)cc3)n2)cc1	M1 ag 39.0
CCCCCCCCCn1c2c(c(=N)c3c1CCC3)CCCC2	CHRM1 antagonist 49 (no result: TAAR1 agonist, TAAR1 antagonist)
Cc1ccc(F)c(S(=O)(=O)NC(=O)C2(C)CCN2C(=O)c2ccc(C(F)(F)F)nc2C)c1 (stereo unspecified)	none
COc1ccc(N(CCC#N)S(=O)(=O)c2cccc3nsnc23)cc1	CHRM1 antagonist 24.7
CCOc1ccc(OCCC(=O)N2CCN(S(=O)(=O)c3ccc(OCC)cc3)CC2)cc1	none
COC(=O)C1=C(C)N(C)C(=NCc2ccc3c(c2)OCO3)NC1c1ccccc1 (stereo unspecified)	none (no result: M1 PAM, M1 ag, CHRM1 antagonist)
Cc1ccc(C(C(=O)NCc2ccccc2)N(Cc2cccs2)C(=O)c2ccc3c(c2)OCCO3)cc1 (stereo unspecified)	CHRM1 antagonist 32.7, TAAR1 antagonist 64.3
CC(=O)c1ccc(S(=O)(=O)N2CCN(CC(=O)Nc3ccccc3C(=O)NC3CC3)CC2)cc1	CHRM1 antagonist 37.0
O=[N+]([O-])c1ccc(NC(=S)NCc2ccncc2)cc1	none
CC(=O)Oc1ccc(/C=C2/SC(=S)N(Cc3ccccc3)C2=O)cc1	none
COc1ccccc1CNc1nc(NCc2ccc3occc3c2)c2sccc2n1	none
Cc1cccc(OCC(=O)Nc2ccc(C(=O)NCC(C)C)cc2)c1	none
NC1=NC[C@H](Cc2ccc(O)cc2)N1CCC12CC3CC(CC(C3)C1)C2	CHRM1 antagonist 37
COc1ccc2cc1Oc1ccc(cc1)CC1c3c(cc(OC)c4c3Oc3cc5c(cc3O4)CCNC5C2)CCN1C (stereo unspecified)	CHRM1 antagonist 91 (no result: TAAR1 agonist, TAAR1 antagonist)
COc1cc(-c2coc3c(C(=O)NCc4ccccc4)cccc23)ccc1O	none
CN1OC[C@@H]2CN(C(=O)Nc3ccccc3)[C@H](c3ccc(N4CCCCC4)cc3)C[C@@H]21	none
COc1ccc(NC(=O)c2cc(C)nc3ccccc23)cc1S(=O)(=O)N1CCOCC1	none
CCO/C=C1\SC(=S)N(c2ccc(Cl)cc2)C1=O	none
O=C(COC(=O)/C=C/c1ccc(Cl)cc1)NCc1cccs1	none
CC(C)(C)NC(=O)CSc1nc2ccc(NC(=O)CSc3nnc(N)s3)cc2s1	none
CCOC(=O)[C@]12CCC=C1N(Cc1ccc3c(c1)OCO3)C(=O)[C@H](CC(=O)NCCCCc1ccccc1)C2	none (no result: M1 PAM, M1 ag, CHRM1 antagonist)
O=C(NCCc1ccccc1)c1cccc(NC(=O)C2CC2)c1	none
CCOc1ccc(N2CC(C(=O)NCCCc3ccccc3)CC2=O)cc1 (stereo unspecified)	none
CC(=O)c1c(C)[nH]c(C(=O)CSc2nnc(-c3ccccc3)o2)c1C	TAAR1 antagonist 56
CCC(Sc1nc(C)cc(=O)[nH]1)C(=O)Nc1sc2c(c1C#N)CCCC2 (stereo unspecified)	TAAR1 agonist 40
CC(C)(C)S(=O)N1C[C@@H]2CC(=O)C(CCO)=C2[C@H]1CCO (stereo partly specified)	none (no result: M1 PAM, M1 ag, CHRM1 antagonist)
O=C1NC[C@@H](CCCCN2CCN(CCc3ccc(O)cc3)C(=O)C2=O)N(CCC2CCCCC2)C1=O	none (no result: M1 PAM, M1 ag, CHRM1 antagonist)
CSc1ccccc1-c1ccc2nccn2c1	CHRM1 antagonist 35
Cc1ccc(F)c(C(=O)N2CCCC(C)(C(=O)NS(=O)(=O)C3CC3)C2)c1F (stereo unspecified)	none (no result: TAAR1 agonist, TAAR1 antagonist)
CC(C)C(=O)Nc1ccc2c(c1)nc(CCN1CCCCC1)n2C	none
CCCCN(C(C)=O)c1c(CC)nc2ccc(C(=O)NCCOc3ccc(OC)cc3)cn12	none
CC1(c2ccc(OC(F)F)cc2)NC(=O)N(CC(=O)Nc2ccc(S(N)(=O)=O)cc2)C1=O (stereo unspecified)	none
COc1cccc(CN2CCN(C(=O)Nc3ccc([N+](=O)[O-])cc3)CC2)c1	CHRM1 antagonist 30.6
CCN(CC)CCC(=O)N1c2ccccc2Sc2ccc(Cl)cc21	CHRM1 antagonist 100
COc1ccc(C(=O)NC(=S)NNC(=O)c2cccnc2)cc1	none
C/C=C(/C)C(=O)OC1CC(C)(C)C[C@H]2C3=CC[C@@H]4[C@@]5(C)CCC(O[C@@H]6O[C@@H](C(=O)O)[C@@H](O)C(O[C@@H]7OC[C@H](O)[C@@H](O)[C@@H]7O[C@@H]7OC(CO)C(O)[C@@H](O)[C@@H]7O)C6O[C@@H]6OC(CO)C(O)C(O)C6O)[C@@](C)(CO)[C@@H]5CC[C@]4(C)[C@]3(C)CC(O)[C@@]12CO (stereo partly specified)	M1 ag 62, CHRM1 antagonist 73 (no result: TAAR1 agonist, TAAR1 antagonist)
Cc1ccc(NC(=O)Cc2nnc(SCC(=O)Nc3ccccc3)n2C)cc1	none
